The text below walks through data of publication PMC3149845 (The Journal of neuroscience : the official journal of the …, 2011).

Entries after “also recorded” stand apart in the source; their conditions may differ. Peptide text beside a SMILES is read from it.

The target of test [1] is T1, hTas1R2/smTas1R3 (Homo sapiens, UniProt Q8TE23).
T1 sequence (Q8TE23 20-839): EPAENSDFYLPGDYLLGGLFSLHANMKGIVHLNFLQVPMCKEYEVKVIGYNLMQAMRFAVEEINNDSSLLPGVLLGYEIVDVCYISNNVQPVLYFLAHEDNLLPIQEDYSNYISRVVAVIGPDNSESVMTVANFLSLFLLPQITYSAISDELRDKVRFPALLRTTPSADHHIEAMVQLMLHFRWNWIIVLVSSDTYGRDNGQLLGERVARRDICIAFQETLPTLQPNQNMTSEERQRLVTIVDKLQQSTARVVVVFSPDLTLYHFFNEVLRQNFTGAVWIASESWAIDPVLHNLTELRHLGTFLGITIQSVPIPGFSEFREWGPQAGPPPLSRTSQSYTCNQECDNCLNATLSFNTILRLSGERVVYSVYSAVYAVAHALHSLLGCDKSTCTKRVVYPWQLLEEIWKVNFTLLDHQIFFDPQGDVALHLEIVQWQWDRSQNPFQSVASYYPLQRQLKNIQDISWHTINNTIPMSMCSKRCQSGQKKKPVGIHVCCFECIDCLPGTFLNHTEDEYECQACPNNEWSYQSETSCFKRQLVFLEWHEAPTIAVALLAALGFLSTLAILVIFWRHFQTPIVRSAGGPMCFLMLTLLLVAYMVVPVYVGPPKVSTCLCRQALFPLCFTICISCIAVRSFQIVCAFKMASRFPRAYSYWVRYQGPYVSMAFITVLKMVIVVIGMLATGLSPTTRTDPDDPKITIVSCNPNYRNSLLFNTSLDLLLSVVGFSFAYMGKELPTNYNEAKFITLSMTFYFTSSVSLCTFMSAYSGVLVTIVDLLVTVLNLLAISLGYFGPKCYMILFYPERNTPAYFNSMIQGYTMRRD
Kind of test: Ca2+ mobilization, mismatched receptor. The note with it: aspartame 10mM, neotame 1mM, sucralose 2 mM, D-tryptophan 5mM, sucrose 150mM; vs control / wild type human receptor. Format: cell-based, human/squirrel monkey. A digest of the protocol: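 Transfected HEK293E cells (50,000/well; 0.06 μg Tas1R plasmid and 0.06 μg Gα16-gust44 per well) were medium-changed at 20 h, then loaded after 24 h with 3 μM Fluo-4 AM in HBSS/20 mM HEPES for 1 h. Tastant added 30 s into scan; fluorescence (ex 488/em 525 nm) read every 2 s for 150 s. ΔF/F normalized to the hTas1R2/hTas1R3 sucralose response; three independent experiments; unpaired t test.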
In general terms: Calcium flux is commonly read through the fluorescence of an indicator in the cells.

Test [2] concerns the target sm(1–567)hTas1R2 + hTas1R3 (Saimiri sciureus, UniProt A3QP08, A682V/A736V/D779S/E587Q/F759L/F793L/I713V/L619P/L692M/M590I/M711T/N698S/S673P/S691G/T687I/T705P/V634L/V653A/V677M/V777A). In words: Ca2+ mobilization, chimera receptor. Format: cell-based, human/squirrel monkey. The note with it: aspartame 10mM, neotame 1mM, sucralose 2 mM; compared with hTas1R2/hTas1R3.

For the compound `COC(=O)[C@H](Cc1ccccc1)NC(=O)[C@@H](N)CC(=O)O` [aspartame, L-α-aspartly-L-phenylalanine methyl ester] (H-Asp-Phe-OMe), the “calcium response to sweetener” value is “able to respond; also recorded: reduced responses” in test [1] and “no responses” in test [2].

On to `COC(=O)[C@H](Cc1ccccc1)NC(=O)[C@H](CC(=O)O)NCCC(C)(C)C` [neotame], for which the “calcium response to sweetener” value in test [1] is “able to respond”; in test [2], “no responses”.

Regarding `OC[C@H]1O[C@H](O[C@]2(CCl)O[C@H](CCl)[C@@H](O)[C@@H]2O)[C@H](O)[C@@H](O)[C@H]1Cl` [sucralose], the “calcium response to sweetener” value is given as “reduced responses” in test [1] and “significant increase of the response” in test [2].
